The list is not random: actives were taken first. Their share in the collection is about 2.4%.
ERAP1 HTS inh = human ERAP1 aminopeptidase inhibitors, primary screen, biochemical, single point, plate reader; recombinant ERAP1, Leu-AMC fluorescence, 60 min; 0.15% of 340,000 active; AID 652197, 2013; Endoplasmic reticulum aminopeptidase 1 (Homo sapiens), Q9NZ08; inhibition, % at 10.7 µM;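 active means mean replicate inhibition of at least 30%, or all replicates individually reaching that 30% level; inactive means mean below 30% and not every replicate reaching it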;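 further: 0% = neutral control wells and 100% = L-leucinethiol positive control wells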
Target sequence (Q9NZ08 whole entry, looked up): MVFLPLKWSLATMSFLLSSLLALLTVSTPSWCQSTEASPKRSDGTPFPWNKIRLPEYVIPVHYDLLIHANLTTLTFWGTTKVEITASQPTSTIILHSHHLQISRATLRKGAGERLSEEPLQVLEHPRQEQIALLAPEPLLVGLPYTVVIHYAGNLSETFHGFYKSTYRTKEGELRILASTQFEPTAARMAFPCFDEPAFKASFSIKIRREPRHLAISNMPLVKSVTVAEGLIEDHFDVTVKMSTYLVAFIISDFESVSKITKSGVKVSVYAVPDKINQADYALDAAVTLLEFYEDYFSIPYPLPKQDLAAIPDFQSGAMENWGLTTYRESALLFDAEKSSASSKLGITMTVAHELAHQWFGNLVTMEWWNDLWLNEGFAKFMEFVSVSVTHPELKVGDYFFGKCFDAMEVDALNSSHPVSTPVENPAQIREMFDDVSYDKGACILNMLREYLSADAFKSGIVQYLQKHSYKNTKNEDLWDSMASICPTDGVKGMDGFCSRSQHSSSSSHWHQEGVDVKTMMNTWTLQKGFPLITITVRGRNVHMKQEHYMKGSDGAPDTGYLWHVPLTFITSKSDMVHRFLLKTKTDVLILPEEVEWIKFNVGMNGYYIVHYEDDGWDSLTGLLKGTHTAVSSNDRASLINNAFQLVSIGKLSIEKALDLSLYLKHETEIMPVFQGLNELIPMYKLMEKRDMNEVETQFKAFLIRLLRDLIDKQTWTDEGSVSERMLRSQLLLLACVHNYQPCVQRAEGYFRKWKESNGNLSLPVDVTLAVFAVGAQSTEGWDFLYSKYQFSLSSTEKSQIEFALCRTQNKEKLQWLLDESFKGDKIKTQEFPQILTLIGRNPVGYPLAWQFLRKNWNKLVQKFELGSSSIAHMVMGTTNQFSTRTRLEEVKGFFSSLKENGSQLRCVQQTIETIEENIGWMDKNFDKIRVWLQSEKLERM
CASP6 VEID inh = human caspase-6 inhibitors, primary screen, biochemical, VEID-R110 fluorescence, single point, set 2 | P55212 | purified caspase-6, Z-VEID-R110 cleavage fluorescence | inhibition, % at 12.5 µM | 0.53% of 350,000 active | AID 686996, 2013;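 active means mean inhibition across replicates at least about 35%, with every replicate also reaching that limit, limit read from the data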;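 further: 0% = median of neutral control wells and 100% = no fluorescence left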
rRNA inh HTS = reduced GFP signal of wild-type E. coli, primary screen, bacterial rRNA inhibitor project, GFP/RFP fluorescence, OD600, single point | 1.6% of 350,000 active | GFP signal change (wild-type ribosome), % (concentration not given with the values) | AID 720706, 2013 | E. coli WT GFP vs humanized-ribosome RFP mutants, 24 h; stronger effect = lower value; DMSO median 0, no signal -100;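 active means significant combined selectivity score with lowered wild-type GFP, culture density cut under 30%, mutant RFP and density less affected; inactive means any of these conditions unmet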
S100A4 MyoIIA = inhibitors of S100A4-myosin IIA peptide binding, primary screen, biochemical, fluorescence polarization, TAMRA-MyoIIA peptide; AID 652163, 2013; Protein S100-A4 (Homo sapiens), P26447; inhibition, % at 10.7 µM; 0.14% of 360,000 active;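 active means mean inhibition of at least 70% across replicates, with every replicate also reaching that level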
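Material: S100A4 monomer (human). Medium: Calcium-containing HEPES buffer, pH 7.2. Probe or stimulus: labelled myosin peptide probe, 5 nM. Compound dosing: one concentration per compound. Timing: polarization read 5 min after assay mix addition, stable 5–60 min. Benchmarks: DMSO as neutral control, TFP as positive control.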
PGC1a acetyl inh = inhibitors of PGC1a acetylation signal, primary screen, cell-based, U2OS, AlphaScreen, inhibitor mode | AlphaScreen anti-acetyl-lysine; with virally co-expressed GCN5 acetyltransferase | inhibition, % at 15.6 µM | 0.17% of 350,000 active | AID 651687, 2012;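 active means every replicate shows inhibition of at least 40%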;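 further: 0% = neutral control wells and 100% = positive control wells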
ARNT TACC3 PPI = disruptors of ARNT/TACC3 protein interaction, primary screen, biochemical, AlphaScreen, single concentration; 0.66% of 390,000 active; AlphaScreen His-ARNT PAS-B/GST-TACC3 binding, luminescence; TACC3 fragment carries E629A point mutation; Transforming acidic coiled-coil-containing protein 3 (Homo sapiens), Q9Y6A5; inhibition, % at 9.99 µM;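 active means mean inhibition of replicates at least 50% and at least half of replicates each reaching 50%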;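 further: 0% = complete ARNT plus TACC3 wells and 100% = ARNT alone without TACC3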
* = called active by the depositor; · = no result given.

SMILES	ERAP1 HTS inh	CASP6 VEID inh	rRNA inh HTS	S100A4 MyoIIA	PGC1a acetyl inh	ARNT TACC3 PPI
Nc1nonc1-n1nnc(C(=O)N/N=C/c2cccs2)c1CSc1ccccc1	4	-5	0	-11	-1	-3
Brc1ccc(-c2nn3c(-c4ccccn4)nnc3s2)o1	·	·	·	·	·	68*
C[C@@H]1CN([C@H](C)CO)C(=O)c2cc(NC(=O)Nc3ccc(C(F)(F)F)cc3)ccc2O[C@@H]1CN(C)C(=O)Nc1ccc(C(F)(F)F)cc1	2	-2	1	106*	10	-7
O=C(Oc1c(CN2CCOCC2)cc(Cl)c2cccnc12)c1ccccc1Cl	-1	-3	-41	1	15	71*
C[C@H](CO)N1C[C@H](C)[C@@H](CN(C)S(=O)(=O)c2ccccc2)OCCCC[C@H](C)Oc2ccc(NS(C)(=O)=O)cc2C1=O	-2	-1	-5	0	3	-10
COc1cc(OC)c2c(-c3ccccc3)cc(=O)oc2c1C(CCN1CCOCC1)c1ccc(N(C)C)cc1 (stereo not drawn)	0	-2	-2	-2	3	40
CC(=O)c1ccc(NC(=O)C2=CC(c3cccs3)=NS(=O)(=O)N2C)cc1	4	7	-21*	2	14	-11
Cc1cc[n+](C(C)C(=O)c2ccc(-c3ccccc3)cc2)cc1 (stereo not drawn)	-4	-3	-26	-3	1	-1
Cc1cc(NC(=O)CSc2nnc(CNC(=O)c3ccc(C(C)(C)C)cc3)o2)no1	0	-1	3	0	·	47*
Cn1cc([N+](=O)[O-])c(C(=O)Nc2nc(-c3ccc(Cl)cc3)cs2)n1	·	·	·	·	63*	·
Cn1ccnc1SCC(=O)c1ccc(Cl)cc1	0	1	-32*	15	-3	3
COCC#Cc1ccc(CC[C@H]2O[C@H]3CC[C@H](CO)O[C@H]3C[C@H]2n2cc(C3(O)CCCC3)nn2)cc1	-1	5	·	7	5	·
COc1cccc(-c2ccc(CC[C@H]3O[C@H]4CC[C@@H](CO)O[C@H]4C[C@@H]3NC(=O)c3cnccn3)cc2)c1	4	-1	·	-22	-8	·
COc1ccc2c3c(n(C)c2c1)[C@@H](CO)N(C(C)=O)CC31CN(Cc2cccnc2)C1	·	·	-1	·	-7	·
COc1ccc(CC(=O)O/N=C(\N)Cc2ccc(OC)cc2)cc1	·	·	·	·	9	-20
N#C/C(=N/O)c1nc(-c2ccc(F)cc2)cs1	0	2	-41*	-8	·	-1
C[C@H]1CN(C)C(=O)c2ccccc2O[C@H]1CN(C)S(C)(=O)=O	·	·	0	·	·	·
Cc1ccc(S(=O)(=O)N/N=C\c2ccc(C)o2)cc1	1	41*	3	-30	·	9
O=C(NC(=S)NNS(=O)(=O)c1ccccc1)c1ccccc1[N+](=O)[O-]	9	52*	-15	-1	·	5
c1ccc(-c2ccncc2)nc1	-1	0	1	-3	-10	0
COc1ccc(NC(=O)Nc2ccc3c(c2)CC(=O)N([C@@H](C)CO)C[C@H](C)[C@@H](CN(C)S(=O)(=O)c2c(C)noc2C)O3)cc1	-2	-1	0	0	3	24
Cc1ccc(/C(N)=N/OC(=O)c2ccc3ccccc3c2)cc1	-5	55*	·	5	3	-8
COCc1n[nH]c(=S)n1-c1ccccc1	·	·	·	·	-5	1

Screens deposited in PubChem BioAssay by Broad Institute.
